# Results: ChEMBL document CHEMBL1135780, “6-Chloro-3-alkylamino-4H-thieno[3,2-e]-1,2,4-thiadiazine 1,1-dioxide derivatives potently and selectively activate ATP sensitive potassium channels of pancreatic beta-cells” (J Med Chem, 2002)
# Key:
# [1] = Oral bioavailability in rat (Sprague-Dawley); type: ADME, organism-based; details: in vivo; for bioavailability: Sprague-Dawley
# How it was run: (§1)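 Cassette dosing, two compounds per cassette, in Sprague–Dawley rats of about 180 g, n = 2. iv doses 0.5 or 0.89 mg/kg; oral doses 1.89 or 2.0 mg/kg. Vehicle 0.1 M potassium phosphate pH 8.0, or PEG 300 based. Heart-puncture sampling, one rat per point. Plasma levels by LC/MS/MS; noncompartmental analysis.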
# [2] = Half life after oral administration to Sprague-Dawley rats; type: ADME, organism-based; details: rat, in vivo; how it was run: as §1
# Beta-TC6 [3] = assay: Percentage insulin release in vitro in beta-TC6 cells; type: functional; details: Mus musculus
# How it was run: (§2)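 βTC6 cells, 5 × 10⁴/well, grown 3 days in DMEM + 10% FCS, 11 mM glucose, 20 mM Hepes. Washed twice in NN buffer with 0.1% BSA, preincubated 60 min, then 3 h with 22 mM glucose, 0.1 mM IBMX and serial compound dilutions. Insulin in supernatant measured by in-house ELISA (guinea pig anti-insulin, rat insulin standard). Reference compound as positive control.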
# Beta-TC6 [4] = assay: Ability to inhibit the release of insulin from the mouse beta-TC6 cell line; type: functional, cell-based; how it was run: as §2
# [5] = Changes in potassium fluxes assessed in the glucose responsive insulin-producing murine cell line beta-TC3; type: functional, cell-based, Mus musculus
# How it was run: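 βTC3 membrane potential read as DiBAC4(3) fluorescence at 0.01, 0.1, 1, 10 and 100 µM, four wells each. Signal normalized to each well's initial value and expressed as fractional fluorescence change over 45 min incubation. EC50 from four-parameter nonlinear fit; mean ± SEM of at least three independent experiments.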
# Rattus norvegicus [6] = organism: Rattus norvegicus; assay: Maximum change in MAP in rat; type: functional
# How it was run: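 Anaesthetized male Sprague–Dawley rats given 3 mg/kg iv bolus (0.3 mg/kg for one compound) in 0.15% NaOH/saline via jugular cannula. Maximal percent change in mean arterial pressure over 5 min after dosing; mean ± SEM, 2–4 animals.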
# Rattus norvegicus [7] = organism: Rattus norvegicus; assay: Vasodilation effects on Wistar rat mesenteric arteries precontracted with phenylephrine; type: functional
# Rattus norvegicus [8] = organism: Rattus norvegicus; assay: Ability to relax phenylephrine-contracted rat aorta rings; type: functional
# Rattus norvegicus [9] = organism: Rattus norvegicus; assay: Inhibition of glucose-stimulated insulin release from Wistar rat islets; type: functional
# How it was run: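 Isolated rat islets held overnight in RPMI, 10% FCS, 11 mM glucose, then 10 islets/well overnight in DMEM, 10% FCS, 3 mM glucose. Run like the βTC6 assay (60 min NN buffer preincubation, 3 h with 22 mM glucose and serial dilutions) without IBMX. Insulin by in-house ELISA.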
# Rattus norvegicus [10] = organism: Rattus norvegicus; assay: Reduction in plasma insulin in 30 min post-injection in rat; type: functional; set-up: concentration or dose not given beside the values
# How it was run: (§3)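 Postprandial male Sprague–Dawley rats, 280–320 g, under Hypnorm/Dormicum at 37 °C. 3 mg/kg iv bolus over 20 s via jugular cannula (0.3 mg/kg for one compound), dissolved in 0.15% NaOH and saline. Blood taken every 5–10 min from 15 min pre- to 30 min postinjection. Plasma insulin by ELISA, as % reduction from pre-dose level. 2–4 animals.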
# Rattus norvegicus [11] = organism: Rattus norvegicus; assay: Maximum reduction in plasma insulin in rat; type: functional; how it was run: as §3
# [12] = target: T1, Sulfonylurea receptor 1, Kir6.2 (Homo sapiens, UniProt Q09428+Q14654); assay: Inhibition of [3H]glibenclamide binding to HEK293 cells co-expressing human Sulfonylurea receptor SUR1 and Inward rectifier K+ channel Kir6.2 at high affinity state with 2 mM MgATP; type: cell-based
# T1 sequence (Q14654 whole entry): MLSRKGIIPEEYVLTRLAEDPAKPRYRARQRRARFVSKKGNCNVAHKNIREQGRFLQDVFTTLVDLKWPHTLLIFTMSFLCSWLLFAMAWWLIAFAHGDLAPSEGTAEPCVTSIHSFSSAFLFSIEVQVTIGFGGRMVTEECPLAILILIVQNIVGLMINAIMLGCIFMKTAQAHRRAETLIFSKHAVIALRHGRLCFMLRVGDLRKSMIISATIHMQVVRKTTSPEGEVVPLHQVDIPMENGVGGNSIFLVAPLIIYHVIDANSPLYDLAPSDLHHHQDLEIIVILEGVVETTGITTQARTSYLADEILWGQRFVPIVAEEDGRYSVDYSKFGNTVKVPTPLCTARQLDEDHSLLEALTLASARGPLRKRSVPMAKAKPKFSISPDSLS
# T1 sequence (Q09428 whole entry): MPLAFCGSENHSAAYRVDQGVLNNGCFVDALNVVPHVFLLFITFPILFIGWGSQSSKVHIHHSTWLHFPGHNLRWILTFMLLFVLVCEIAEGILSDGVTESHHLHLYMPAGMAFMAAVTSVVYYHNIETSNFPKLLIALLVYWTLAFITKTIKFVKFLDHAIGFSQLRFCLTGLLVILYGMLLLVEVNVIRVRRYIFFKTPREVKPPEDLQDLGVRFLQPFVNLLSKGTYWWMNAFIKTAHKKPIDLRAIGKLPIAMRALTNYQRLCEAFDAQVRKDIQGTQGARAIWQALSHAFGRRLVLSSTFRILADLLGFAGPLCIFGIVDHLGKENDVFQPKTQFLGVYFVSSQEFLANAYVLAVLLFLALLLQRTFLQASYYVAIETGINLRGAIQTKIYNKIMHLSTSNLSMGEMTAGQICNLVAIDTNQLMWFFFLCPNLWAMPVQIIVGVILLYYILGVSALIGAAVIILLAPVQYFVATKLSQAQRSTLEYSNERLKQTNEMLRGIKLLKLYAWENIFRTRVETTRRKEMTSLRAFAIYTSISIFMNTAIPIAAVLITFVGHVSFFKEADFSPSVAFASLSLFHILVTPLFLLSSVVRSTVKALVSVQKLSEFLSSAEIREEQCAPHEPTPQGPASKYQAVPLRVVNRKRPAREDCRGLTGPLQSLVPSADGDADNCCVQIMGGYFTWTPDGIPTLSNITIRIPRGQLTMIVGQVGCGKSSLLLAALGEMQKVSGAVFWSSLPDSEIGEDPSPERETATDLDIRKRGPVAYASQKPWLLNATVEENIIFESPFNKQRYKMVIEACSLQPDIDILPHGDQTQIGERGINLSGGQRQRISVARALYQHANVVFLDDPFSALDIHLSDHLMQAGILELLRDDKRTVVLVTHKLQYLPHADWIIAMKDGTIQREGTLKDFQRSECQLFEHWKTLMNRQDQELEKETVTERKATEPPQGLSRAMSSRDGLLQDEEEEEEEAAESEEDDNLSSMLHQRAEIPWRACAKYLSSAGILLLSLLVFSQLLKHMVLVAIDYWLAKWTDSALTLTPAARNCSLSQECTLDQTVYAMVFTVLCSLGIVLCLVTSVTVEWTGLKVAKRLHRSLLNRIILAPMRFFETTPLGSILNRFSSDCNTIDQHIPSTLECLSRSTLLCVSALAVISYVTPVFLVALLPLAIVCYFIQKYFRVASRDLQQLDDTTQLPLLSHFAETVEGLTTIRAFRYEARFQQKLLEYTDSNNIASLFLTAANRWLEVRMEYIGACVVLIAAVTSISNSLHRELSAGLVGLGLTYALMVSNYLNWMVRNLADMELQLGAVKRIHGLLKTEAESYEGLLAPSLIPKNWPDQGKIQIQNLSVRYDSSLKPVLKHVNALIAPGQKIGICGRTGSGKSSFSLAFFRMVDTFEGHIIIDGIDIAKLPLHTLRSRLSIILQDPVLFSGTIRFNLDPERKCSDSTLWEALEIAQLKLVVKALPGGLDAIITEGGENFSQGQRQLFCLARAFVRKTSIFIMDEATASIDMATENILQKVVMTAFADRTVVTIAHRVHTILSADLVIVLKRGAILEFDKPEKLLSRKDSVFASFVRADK
# [13] = target: T1, Sulfonylurea receptor 1, Kir6.2; assay: Inhibition of [3H]glibenclamide binding to HEK293 cells co-expressing human Sulfonylurea receptor SUR1 and Inward rectifier K+ channel Kir6.2 at low affinity state with 2 mM MgATP; type: cell-based
# [14] = target: T1, Sulfonylurea receptor 1, Kir6.2; assay: (§4) Inhibition of [3H]glibenclamide binding to HEK293 cells co-expressing human Sulfonylurea receptor SUR1 and Inward rectifier K+ channel Kir6.2 without ATP; type: cell-based
# Beta-TC6 [15] = assay: Maximum inhibition of glucose stimulated insulin release from mouse beta-TC6 cells at 10 uM in vitro.; type: functional
# Rattus norvegicus [16] = organism: Rattus norvegicus; assay: Effective concentration required for relaxation of rat aorta rings; type: functional
# Rattus norvegicus [17] = organism: Rattus norvegicus; assay: Effective concentration required for relaxation of the rat aorta rings; type: functional
# [18] = Acid dissociation constant was determined; type: ADME
# How it was run: (§5)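 Potentiometric titration from pH 2 to 10.5 in 80% MeOH cosolvent. Three titrations on the same sample, with 0.15 M KCl added before the second. psKa values extrapolated to 0% cosolvent by Yasuda–Shedlovsky.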
# [19] = target: T1, Sulfonylurea receptor 1, Kir6.2; assay: as §4; type: cell-based; remark: listed apart in the source
# How it was run: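 Membranes from HEK293 cells stably expressing human SUR1/Kir6.2 (100 µg/mL protein) incubated 1 h at 37 °C with 1 nM [3H]glibenclamide in 30 mM HEPES pH 7.4, here without MgCl2 and ATP. Nonspecific binding with 10 µM glipizide. Rapid filtration, scintillation counting; IC50 by one- or two-site sigmoid nonlinear regression.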
# [20] = (§6) LogD for water and octanol distribution coefficient at pH 7.4; type: physicochemical
# How it was run: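 Octanol/water distribution measured by potentiometric titration, pH 10.5 to 2.0. Three titrations on one sample, with 1.00 mL then 10.00 mL octanol added before the second and third. Aqueous pKa used in refinement; combined multiset gives LogD at pH 7.4.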
# [21] = Partition coefficient (logP); type: physicochemical; details: octanol/water
# [22] = Compound was evaluated for physiochemical property pKa; type: physicochemical; how it was run: as §5
# [23] = as §6; type: physicochemical; remark: listed apart in the source
# How it was run: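 Three titrations on one sample, with 1.00 mL then 10.00 mL octanol added before the second and third. Aqueous pKa used in refinement; combined multiset gives LogD at pH 7.4.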
smiles,measurement,setting,value
O=S1(=O)NC(NC2CCC2)=Nc2cc(Cl)sc21,bioavailability,[1],49%
same,half-life,[2],113 min
same,Emax,Beta-TC6 [3],78%
same,IC50,Beta-TC6 [4],490 nM
same,EC50,[5],1400 nM
same,Change,Rattus norvegicus [6],5%
same,EC50,Rattus norvegicus [7],38.6 µM
same,EC50,Rattus norvegicus [8],27 µM
same,IC50,Rattus norvegicus [9],50 nM
same,Reduction,Rattus norvegicus [10],100%
same,Reduction,Rattus norvegicus [11],100%
same,IC50,[12],120 nM
same,IC50,[13],146 µM
same,IC50,[14],943 µM
NC1=NS(=O)(=O)c2sc(Cl)cc2N1,Emax at 10 µM,Beta-TC6 [15],27%
same,IC50,Beta-TC6 [4],21100 nM
same,EC50,Rattus norvegicus [8],262 µM
same,EC50,Rattus norvegicus [16],262 µM
CCC(C)(C)NC1=NS(=O)(=O)c2sc(Cl)cc2N1,bioavailability,[1],47%
same,half-life,[2],99 min
same,Emax,Beta-TC6 [3],82%
same,IC50,Beta-TC6 [4],30 nM
same,EC50,[5],200 nM
same,Change,Rattus norvegicus [6],-34%
same,EC50,Rattus norvegicus [7],29.4 µM
same,EC50,Rattus norvegicus [8],11.8 µM
same,IC50,Rattus norvegicus [9],20 nM
same,Reduction,Rattus norvegicus [10],77%
same,Reduction,Rattus norvegicus [11],87%
same,IC50,[12],180 nM
same,IC50,[13],375 µM
same,IC50,[14],899 µM
CC1(NC2=NS(=O)(=O)c3sc(Cl)cc3N2)CC1 [TIFENAZOXIDE],Emax,Beta-TC6 [3],69%
same,IC50,Beta-TC6 [4],150 nM
same,EC50,[5],600 nM
same,Change,Rattus norvegicus [6],-4%
same,EC50,Rattus norvegicus [7],14.3 µM
same,EC50,Rattus norvegicus [8],119 µM
same,Reduction,Rattus norvegicus [10],77%
same,Reduction,Rattus norvegicus [11],85%
CCCCNC1=NS(=O)(=O)c2sc(Cl)cc2N1,Emax at 10 µM,Beta-TC6 [15],66%
same,IC50,Beta-TC6 [4],1390 nM
same,EC50,[5],600 nM
same,EC50,Rattus norvegicus [8],13.4 µM
same,EC50,Rattus norvegicus [17],13.4 µM
CC[C@H](C)NC1=NS(=O)(=O)c2sc(Cl)cc2N1,bioavailability,[1],49%
same,pKa,[18],8.42
same,half-life,[2],58 min
same,Emax,Beta-TC6 [3],79%
same,IC50,Beta-TC6 [4],410 nM
same,EC50,[5],800 nM
same,Change,Rattus norvegicus [6],-7%
same,EC50,Rattus norvegicus [7],19.2 µM
same,EC50,Rattus norvegicus [8],51 µM
same,IC50,Rattus norvegicus [9],70 nM
same,Reduction,Rattus norvegicus [10],94%
same,Reduction,Rattus norvegicus [11],96%
same,IC50,[19],420 µM
same,IC50,[12],460 nM
same,IC50,[13],309 µM
CC1=Nc2ccc(Cl)cc2S(=O)(=O)N1 [DIAZOXIDE],F,[1],154%
same,Emax,Beta-TC6 [3],23%
same,EC50,[5],77400 nM
same,Change,Rattus norvegicus [6],-26%
same,EC50,Rattus norvegicus [7],20.8 µM
same,IC50,Rattus norvegicus [9],20300 nM
same,Reduction,Rattus norvegicus [10],53%
same,Reduction,Rattus norvegicus [11],53%
same,EC50,Rattus norvegicus [16],12.8 µM
CCC(C)CNC1=NS(=O)(=O)c2sc(Cl)cc2N1 (racemic),logD,[20],3.14
same,logP,[21],3.17
same,pKa,[22],8.29
same,Emax at 10 µM,Beta-TC6 [15],48%
same,IC50,Beta-TC6 [4],150 nM
same,EC50,[5],20000 nM
same,EC50,Rattus norvegicus [8],20.5 µM
CC1(NC2=NS(=O)(=O)c3sc(Cl)cc3N2)CCC1,Emax,Beta-TC6 [3],91%
same,IC50,Beta-TC6 [4],20 nM
same,EC50,[5],14 nM
same,Change,Rattus norvegicus [6],-48%
same,EC50,Rattus norvegicus [7],7.2 µM
same,EC50,Rattus norvegicus [8],6.5 µM
same,IC50,Rattus norvegicus [9],10 nM
same,Reduction,Rattus norvegicus [10],76%
same,Reduction,Rattus norvegicus [11],82%
same,IC50,[12],3 nM
same,IC50,[13],10.8 µM
same,IC50,[14],859 µM
CCNC1=NS(=O)(=O)c2sc(Cl)cc2N1,Emax at 10 µM,Beta-TC6 [15],74%
same,IC50,Beta-TC6 [4],1900 nM
same,EC50,[5],9000 nM
same,EC50,Rattus norvegicus [8],136 µM
same,EC50,Rattus norvegicus [17],136 µM
CCCNC1=NS(=O)(=O)c2sc(Cl)cc2N1,bioavailability,[1],69%
same,pKa,[18],8.23
same,half-life,[2],72 min
same,logP,[21],2.49
same,Emax at 10 µM,Beta-TC6 [15],65%
same,Emax,Beta-TC6 [3],65%
same,IC50,Beta-TC6 [4],2400 nM
same,EC50,[5],2000 nM
same,Change,Rattus norvegicus [6],13%
same,EC50,Rattus norvegicus [7],23.3 µM
same,EC50,Rattus norvegicus [8],64.7 µM
same,IC50,Rattus norvegicus [9],700 nM
same,Reduction,Rattus norvegicus [10],16%
same,Reduction,Rattus norvegicus [11],100%
same,IC50,[12],2270 nM
same,IC50,[13],584 µM
same,IC50,[14],924 µM
same,logD,[23],2.42
CCCCCCNC1=NS(=O)(=O)c2sc(Cl)cc2N1,Emax at 10 µM,Beta-TC6 [15],67%
same,IC50,Beta-TC6 [4],7100 nM
same,EC50,[5],200 nM
same,EC50,Rattus norvegicus [8],0.15 µM
same,EC50,Rattus norvegicus [16],0.15 µM
CC(C)NC1=NS(=O)(=O)c2sc(Cl)cc2N1,bioavailability,[1],65%
same,pKa,[18],8.35
same,half-life,[2],164 min
same,logP,[21],1.84
same,Emax,Beta-TC6 [3],85%
same,IC50,Beta-TC6 [4],230 nM
same,EC50,[5],600 nM
same,Change,Rattus norvegicus [6],-19%
same,EC50,Rattus norvegicus [7],6.2 µM
same,EC50,Rattus norvegicus [8],266 µM
same,IC50,Rattus norvegicus [9],180 nM
same,Reduction,Rattus norvegicus [10],96%
same,Reduction,Rattus norvegicus [11],96%
same,IC50,[12],340 nM
same,IC50,[13],187 µM
same,IC50,[14],554 µM
same,logD,[23],1.63
O=S1(=O)NC(NC2CCCC2)=Nc2cc(Cl)sc21,Emax,Beta-TC6 [3],67%
same,IC50,Beta-TC6 [4],1150 nM
same,EC50,[5],400 nM
same,Change,Rattus norvegicus [6],29%
same,EC50,Rattus norvegicus [7],10.8 µM
same,EC50,Rattus norvegicus [8],> 300 µM
same,IC50,Rattus norvegicus [9],440 nM
same,Reduction,Rattus norvegicus [10],22%
same,Reduction,Rattus norvegicus [11],99%
CC(C)(C)NC1=NS(=O)(=O)c2sc(Cl)cc2N1,Emax,Beta-TC6 [3],77%
same,IC50,Beta-TC6 [4],170 nM
same,EC50,[5],400 nM
same,Change,Rattus norvegicus [6],-36%
same,EC50,Rattus norvegicus [7],60.6 µM
same,EC50,Rattus norvegicus [8],169 µM
same,IC50,Rattus norvegicus [9],60 nM
same,Reduction,Rattus norvegicus [10],71%
same,Reduction,Rattus norvegicus [11],85%
same,IC50,[12],230 nM
same,IC50,[13],393 µM
same,IC50,[14],1350 µM
